{"data": "Results gathered from unrelated publications", "target": "Inhibitor of nuclear factor kappa-B kinase subunit alpha (CHUK, Homo sapiens, UniProt O15111)", "One construct used (O15111 1-745)": "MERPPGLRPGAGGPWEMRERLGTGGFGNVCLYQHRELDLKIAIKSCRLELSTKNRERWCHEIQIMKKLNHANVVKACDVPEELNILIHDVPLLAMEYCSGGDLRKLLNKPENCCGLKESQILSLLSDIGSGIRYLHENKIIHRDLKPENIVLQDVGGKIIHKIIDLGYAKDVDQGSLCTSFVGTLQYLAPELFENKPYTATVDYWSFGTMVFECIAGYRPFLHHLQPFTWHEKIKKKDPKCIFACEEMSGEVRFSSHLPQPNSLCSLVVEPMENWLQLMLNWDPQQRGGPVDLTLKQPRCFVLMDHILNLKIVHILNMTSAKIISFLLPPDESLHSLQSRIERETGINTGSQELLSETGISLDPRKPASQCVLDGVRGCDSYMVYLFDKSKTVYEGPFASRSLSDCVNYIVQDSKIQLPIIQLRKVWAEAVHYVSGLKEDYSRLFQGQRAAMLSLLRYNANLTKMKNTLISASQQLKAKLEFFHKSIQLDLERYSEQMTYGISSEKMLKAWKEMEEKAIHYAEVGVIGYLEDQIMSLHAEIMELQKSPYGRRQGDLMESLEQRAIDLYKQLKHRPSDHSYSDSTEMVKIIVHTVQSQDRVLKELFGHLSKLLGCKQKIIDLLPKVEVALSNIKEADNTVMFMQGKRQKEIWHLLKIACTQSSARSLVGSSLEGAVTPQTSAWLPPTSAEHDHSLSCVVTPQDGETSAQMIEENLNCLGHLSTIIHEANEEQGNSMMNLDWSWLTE"}
{"assay": "cell-free assay", "setting": "1 µM", "measurement": "remaining signal", "value": "76%", "SMILES": "C[C@H]1CC[C@H](n2c3cnccc3c3cnc(Nc4ccc5c(n4)CCN(C(=O)CO)C5)nc32)CC1"}
{"assay": "enzyme activity, inhibitor", "setting": "1 µM", "measurement": "inhibition", "value": "16%", "SMILES": "C=CC(=O)N1CCC[C@@H](n2nc(-c3ccc(Oc4ccccc4)cc3)c3c(N)ncnc32)C1"}
{"assay": "cell-free assay, competition with immobilised ligand", "setting": "25 µM", "measurement": "remaining binding", "value": "85%", "SMILES": "N#Cc1ccc(NC(=O)Nc2ccccc2)cc1"}
{"assay": "cell-free assay", "setting": "1 µM", "measurement": "remaining signal", "value": "100%", "SMILES": "C#Cc1cnc(Nc2ccnc(CO)c2)nc1Nc1ccccc1S(C)(=O)=NC#N (centres unmarked)"}
{"assay": "binding", "setting": "1 µM", "measurement": "remaining binding", "value": "89%", "SMILES": "COc1ccc2[nH]c3c4[nH]c5ccc(OC)cc5c4c4c(c3c2c1)C(=O)NC4=O"}
{"assay": "binding", "setting": "1 µM", "measurement": "remaining binding", "value": "94%", "SMILES": "COc1ccc2oc(-c3ccc4nc(N)oc4c3)c/c(=N\\c3ccccc3NC(=O)CCN)c2c1"}
{"assay": "binding, competition with immobilised ligand", "setting": "0.5 µM", "measurement": "remaining binding", "value": "100%", "SMILES": "CCCCC(=O)Nc1ccc(-c2ccc3ncn(CCC)c(=O)c3c2)cn1"}
{"assay": "enzyme activity, inhibitor", "setting": "1 µM", "measurement": "inhibition", "value": "0%", "SMILES": "C=CC(=O)N1CCC([C@@H]2CCNc3c(C(N)=O)c(-c4ccc(Oc5ccccc5)cc4)nn32)CC1"}
